Measurements from ChEMBL document CHEMBL3232894, “Discovery of AMG 925, a FLT3 and CDK4 dual kinase inhibitor with preferential affinity for the activated state of FLT3” (J Med Chem, 2014).

Test system: not listed separately
Assay: Clearance in iv dosed rat
Type: ADME, organism-based
Conditions: in vivo
Procedure, shortened: (§1)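 Intravenous and oral (gavage, solution) PK in rat, dog and cynomolgus monkey. The rat vehicle for both routes was water/acetate/tween at pH 4, 96/3/1 (v/v/v). Dog and monkey iv doses used 40% PG aqueous solution at pH 2, and their oral doses used 20% captisol aqueous solution.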

First: C[C@H]1CC[C@H](n2c3cnccc3c3cnc(Nc4ccc(N5CCN(C(=O)CO)CC5)nn4)nc32)CC1
Second: CN(C)C1CCN(c2ccc(Nc3ncc4c5ccncc5n([C@H]5CC[C@H](C)CC5)c4n3)nc2)CC1
The clearance of the first is 18-fold lower: 2 mL/min/kg for the first, 35 mL/min/kg for the second.

Test system: U-937
Assay: Antiproliferative activity against human U937 cells assessed as incorporation of [3H]thymidine into DNA after 72 hrs by beta-plate counting analysis
Conditions: not given

Going from CC(=O)c1c(C)c2cnc(Nc3ccc(N4CCNCC4)cn3)nc2n(C2CCCC2)c1=O [PALBOCICLIB] to CNC(=O)c1cc(Oc2ccc(NC(=O)Nc3ccc(Cl)c(C(F)(F)F)c3)cc2)ccn1 [SORAFENIB], the IC50 rises from 0.14 µM to > 3 µM. The first is the more potent here.

Test system: not listed separately
Assay: Antiproliferative activity against Rb-negative human MDA-MB-436 cells assessed as incorporation of [3H]thymidine into DNA after 72 hrs by beta-plate counting analysis
Type: functional
Conditions: not given

CC1CCC(n2c3cnccc3c3cnc(Nc4ccc(N5CCNCC5)cn4)nc32)CC1 (mixture of isomers) and CN(C)C1CCN(c2ccc(Nc3ncc4c5ccncc5n([C@H]5CC[C@H](C)CC5)c4n3)nc2)CC1 are within 1.5-fold of each other in IC50: 1.02 µM for the first, 1.25 µM for the second.

CC1(C)CCCC(n2c3cnccc3c3cnc(Nc4ccc(N5CCNCC5)cn4)nc32)C1 (centres undefined) and C[C@H]1CC[C@H](n2c3cnccc3c3cnc(Nc4ccc(N5CCN(C(=O)CO)CC5)nn4)nc32)CC1 are within 1.5-fold of each other in IC50: 1.62 µM for the first, 1.19 µM for the second.

Test system: MOLM-13
Assay: Antiproliferative activity against human MOLM13 cells harboring FLT3 ITD mutant assessed as incorporation of [3H]thymidine into DNA after 72 hrs by beta-plate counting analysis
Type: functional, cell-based
Conditions: not given

CC1(C)CCCC(n2c3cnccc3c3cnc(Nc4ccc(N5CCNCC5)cn4)nc32)C1 (centres undefined) and CN(C)C1CCN(c2ccc(Nc3ncc4c5ccncc5n([C@H]5CC[C@H](C)CC5)c4n3)nc2)CC1 are the same in IC50: 0.01 µM for the first, 0.01 µM for the second.

Compared with CC(=O)c1c(C)c2cnc(Nc3ccc(N4CCNCC4)cn3)nc2n(C2CCCC2)c1=O [PALBOCICLIB], C[C@H]1CC[C@H](n2c3cnccc3c3cnc(Nc4ccc(N5CCN(C(=O)CO)CC5)nn4)nc32)CC1 is 2.6-fold lower in IC50: 0.096 µM for the first, 0.037 µM for the second.

For CNC(=O)c1cc(Oc2ccc(NC(=O)Nc3ccc(Cl)c(C(F)(F)F)c3)cc2)ccn1 [SORAFENIB], the IC50 was 0.005 µM.

Test system: MOLM-13
Assay: Induction of apoptosis in human MOLM13 cells harboring FLT3 ITD mutant at 1 uM after 48 hrs by Annexin V/Sytox Green staining based flow cytometry
Type: functional
Conditions: not given
Procedure, shortened: (§2)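 MOLM13, sorafenib-resistant MOLM13 and U937 cells were each exposed to compound at 1 μM for 48 h. Cells were then stained with Annexin V/Sytox Green and analysed by flow cytometry. Readout is apoptotic cells as a percentage of all cells analysed.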

Going from CC(=O)c1c(C)c2cnc(Nc3ccc(N4CCNCC4)cn3)nc2n(C2CCCC2)c1=O [PALBOCICLIB] to CNC(=O)c1cc(Oc2ccc(NC(=O)Nc3ccc(Cl)c(C(F)(F)F)c3)cc2)ccn1 [SORAFENIB], the Activity rises from 16.95% to 84.6%.

Test system: MOLM-13
Assay: Induction of apoptosis in sorafenib-resistant human MOLM13 cells harboring FLT3 ITD+D835Y mutant at 1 uM after 48 hrs by Annexin V/Sytox Green staining based flow cytometry
Type: functional
Conditions: not given
Procedure, shortened: as §2

First: CC(=O)c1c(C)c2cnc(Nc3ccc(N4CCNCC4)cn3)nc2n(C2CCCC2)c1=O [PALBOCICLIB]
Second: CNC(=O)c1cc(Oc2ccc(NC(=O)Nc3ccc(Cl)c(C(F)(F)F)c3)cc2)ccn1 [SORAFENIB]
The Activity of the first is higher: 8.35% for the first, 5.16% for the second.

Test system: not listed separately
Assay: Drug uptake in CrTac:NCR-Foxn1nu (NCR) nude mouse at 150 mg/kg, po after 3 hrs
Type: ADME, organism-based
Set-up: dose 150 mg/kg, route oral
Conditions: in vivo, read-out: Drug uptake
Procedure, shortened: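 Total plasma drug concentration in mouse PK studies, taken 3 h after a 150 mg/kg oral dose.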

With C[C@H]1CC[C@H](n2c3cnccc3c3cnc(Nc4ccc(N5CCN(C(=O)CO)CC5)nn4)nc32)CC1 the concentration at 3 h was 10.9 µM.

Test system: COLO 205
Assay: Antiproliferative activity against Rb-positive human COLO205 cells assessed as incorporation of [14C]thymidine into DNA after 72 hrs by beta-plate counting analysis
Conditions: not given

Compared with CC1CCC(n2c3cnccc3c3cnc(Nc4ccc(N5CCNCC5)cn4)nc32)CC1 (mixture of isomers), CN(C)C1CCN(c2ccc(Nc3ncc4c5ccncc5n([C@H]5CC[C@H](C)CC5)c4n3)nc2)CC1 is 5.5-fold lower in IC50: 0.055 µM for the first, 0.01 µM for the second.

CC1(C)CCCC(n2c3cnccc3c3cnc(Nc4ccc(N5CCNCC5)cn4)nc32)C1 (centres undefined) and CC(=O)c1c(C)c2cnc(Nc3ccc(N4CCNCC4)cn3)nc2n(C2CCCC2)c1=O [PALBOCICLIB] are within 1.5-fold of each other in IC50: 0.033 µM for the first, 0.036 µM for the second.

Going from CNC(=O)c1cc(Oc2ccc(NC(=O)Nc3ccc(Cl)c(C(F)(F)F)c3)cc2)ccn1 [SORAFENIB] to C[C@H]1CC[C@H](n2c3cnccc3c3cnc(Nc4ccc(N5CCN(C(=O)CO)CC5)nn4)nc32)CC1, the IC50 falls from > 3 µM to 0.031 µM. The second is the more potent here.

Target: Cyclin-dependent kinase 4/cyclin D1 (Homo sapiens, UniProt P11802)
Assay: Inhibition of CDK4/cyclin D1 (unknown origin) using Rb as substrate after 60 mins by scintillation counting analysis in presence of [r-33P]ATP
Type: protein-complex assay
Conditions: not given

Chain of Cyclin-dependent kinase 4/cyclin D1 (P11802 whole entry): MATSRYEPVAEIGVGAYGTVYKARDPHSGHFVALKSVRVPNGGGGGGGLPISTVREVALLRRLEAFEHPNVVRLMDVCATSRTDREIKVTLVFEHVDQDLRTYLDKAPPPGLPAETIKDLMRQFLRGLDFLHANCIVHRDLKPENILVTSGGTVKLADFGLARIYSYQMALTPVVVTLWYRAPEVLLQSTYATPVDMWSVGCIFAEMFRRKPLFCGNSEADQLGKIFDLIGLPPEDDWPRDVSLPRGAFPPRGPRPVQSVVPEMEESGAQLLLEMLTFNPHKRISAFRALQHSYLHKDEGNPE
Chain of Cyclin-dependent kinase 4/cyclin D1 (P24385 whole entry, further chain): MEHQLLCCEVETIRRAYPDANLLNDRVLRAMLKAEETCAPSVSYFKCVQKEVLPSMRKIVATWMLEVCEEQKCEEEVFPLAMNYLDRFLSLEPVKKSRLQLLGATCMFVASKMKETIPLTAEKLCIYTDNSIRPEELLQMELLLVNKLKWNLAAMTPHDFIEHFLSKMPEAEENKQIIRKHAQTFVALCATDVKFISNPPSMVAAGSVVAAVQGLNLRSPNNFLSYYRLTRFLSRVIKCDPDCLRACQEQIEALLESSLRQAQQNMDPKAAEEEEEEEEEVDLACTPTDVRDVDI

Compared with CC1CCC(n2c3cnccc3c3cnc(Nc4ccc(N5CCNCC5)cn4)nc32)CC1 (mixture of isomers), CN(C)C1CCN(c2ccc(Nc3ncc4c5ccncc5n([C@H]5CC[C@H](C)CC5)c4n3)nc2)CC1 is 2-fold higher in IC50: 0.001 µM for the first, 0.002 µM for the second. The first is the more potent here.

CC1(C)CCCC(n2c3cnccc3c3cnc(Nc4ccc(N5CCNCC5)cn4)nc32)C1 (centres undefined) and C[C@H]1CC[C@H](n2c3cnccc3c3cnc(Nc4ccc(N5CCN(C(=O)CO)CC5)nn4)nc32)CC1 are the same in IC50: 0.003 µM for the first, 0.003 µM for the second.

Test system: MOLM-13
Assay: cells
Conditions: Homo sapiens

First: CC(=O)c1c(C)c2cnc(Nc3ccc(N4CCNCC4)cn3)nc2n(C2CCCC2)c1=O [PALBOCICLIB]
Second: CNC(=O)c1cc(Oc2ccc(NC(=O)Nc3ccc(Cl)c(C(F)(F)F)c3)cc2)ccn1 [SORAFENIB]
The IC50 of the first is lower: 0.096 µM for the first, > 3 µM for the second. The first is the more potent here.

Target: CYP3A4 (Homo sapiens, UniProt P08684)
Assay: Inhibition of CYP3A4 (unknown origin) at 3 uM
Type: ADME
Conditions: not given

Chain of CYP3A4 (P08684 whole entry): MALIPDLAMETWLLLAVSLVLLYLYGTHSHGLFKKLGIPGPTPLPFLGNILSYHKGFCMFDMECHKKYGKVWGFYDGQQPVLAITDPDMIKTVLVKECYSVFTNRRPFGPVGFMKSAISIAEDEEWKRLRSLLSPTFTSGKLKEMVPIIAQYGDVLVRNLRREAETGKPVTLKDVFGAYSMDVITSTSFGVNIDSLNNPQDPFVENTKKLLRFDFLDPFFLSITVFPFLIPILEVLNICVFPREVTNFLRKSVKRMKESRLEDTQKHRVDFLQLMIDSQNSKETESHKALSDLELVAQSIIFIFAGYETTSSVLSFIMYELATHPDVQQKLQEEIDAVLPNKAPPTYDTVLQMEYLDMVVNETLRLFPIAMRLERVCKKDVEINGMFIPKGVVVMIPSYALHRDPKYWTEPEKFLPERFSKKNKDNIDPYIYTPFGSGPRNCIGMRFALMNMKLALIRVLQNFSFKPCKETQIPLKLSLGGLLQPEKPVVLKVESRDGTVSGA

First: CC1CCC(n2c3cnccc3c3cnc(Nc4ccc(N5CCNCC5)cn4)nc32)CC1 (mixture of isomers)
Second: CC1(C)CCCC(n2c3cnccc3c3cnc(Nc4ccc(N5CCNCC5)cn4)nc32)C1 (centres undefined)
The inhibition at 3 µM of the first is lower: 46% for the first, 90% for the second.

Test system: not listed separately
Assay: Oral bioavailability in rat
Type: ADME, organism-based
Conditions: in vivo
Procedure, shortened: as §1

Compared with C[C@H]1CC[C@H](n2c3cnccc3c3cnc(Nc4ccc(N5CCN(C(=O)CO)CC5)nn4)nc32)CC1, CN(C)C1CCN(c2ccc(Nc3ncc4c5ccncc5n([C@H]5CC[C@H](C)CC5)c4n3)nc2)CC1 is higher in bioavailability: 22% for the first, 44% for the second.

Target: T1, Receptor-type tyrosine-protein kinase FLT3 (Homo sapiens, UniProt P36888)
T1 sequence (P36888 whole entry): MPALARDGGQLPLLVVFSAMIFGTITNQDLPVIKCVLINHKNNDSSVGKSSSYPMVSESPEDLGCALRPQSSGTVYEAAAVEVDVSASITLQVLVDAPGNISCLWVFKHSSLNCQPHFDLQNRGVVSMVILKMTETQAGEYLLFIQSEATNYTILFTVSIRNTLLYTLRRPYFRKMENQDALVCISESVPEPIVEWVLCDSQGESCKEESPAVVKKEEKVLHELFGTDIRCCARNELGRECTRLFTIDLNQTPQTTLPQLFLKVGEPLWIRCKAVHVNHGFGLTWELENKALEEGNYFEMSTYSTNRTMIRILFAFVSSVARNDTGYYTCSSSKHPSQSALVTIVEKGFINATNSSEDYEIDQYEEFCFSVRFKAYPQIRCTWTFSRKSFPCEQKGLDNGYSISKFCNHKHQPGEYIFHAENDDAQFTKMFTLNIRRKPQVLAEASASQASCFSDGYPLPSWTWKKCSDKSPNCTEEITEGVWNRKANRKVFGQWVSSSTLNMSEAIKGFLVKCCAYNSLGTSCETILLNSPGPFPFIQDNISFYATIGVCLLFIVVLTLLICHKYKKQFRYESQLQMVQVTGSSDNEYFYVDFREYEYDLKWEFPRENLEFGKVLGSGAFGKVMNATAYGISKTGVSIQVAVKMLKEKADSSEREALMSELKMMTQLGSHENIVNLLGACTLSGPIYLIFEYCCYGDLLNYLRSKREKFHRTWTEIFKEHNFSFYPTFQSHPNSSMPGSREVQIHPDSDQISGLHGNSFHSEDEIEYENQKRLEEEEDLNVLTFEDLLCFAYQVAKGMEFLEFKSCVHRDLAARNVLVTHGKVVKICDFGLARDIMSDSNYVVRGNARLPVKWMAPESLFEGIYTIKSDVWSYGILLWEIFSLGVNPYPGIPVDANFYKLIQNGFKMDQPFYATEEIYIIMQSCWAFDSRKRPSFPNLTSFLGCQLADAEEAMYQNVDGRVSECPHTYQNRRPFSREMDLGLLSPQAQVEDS
Assay: Inhibition of GST-fused human FLT3 cytoplasmic domain (amino acids 564 to 993) using Ulight-JAK1 as substrate after 1 hr by TR-FRET assay
Conditions: not given

CC1CCC(n2c3cnccc3c3cnc(Nc4ccc(N5CCNCC5)cn4)nc32)CC1 (mixture of isomers) and CN(C)C1CCN(c2ccc(Nc3ncc4c5ccncc5n([C@H]5CC[C@H](C)CC5)c4n3)nc2)CC1 are the same in IC50: 0.002 µM for the first, 0.002 µM for the second.

First: CC1(C)CCCC(n2c3cnccc3c3cnc(Nc4ccc(N5CCNCC5)cn4)nc32)C1 (centres undefined)
Second: C[C@H]1CC[C@H](n2c3cnccc3c3cnc(Nc4ccc(N5CCN(C(=O)CO)CC5)nn4)nc32)CC1
The IC50 of the first is 2.7-fold lower: 0.003 µM for the first, 0.008 µM for the second. The first is the more potent here.

Target: Cyclin-dependent kinase 1/cyclin B1 (Homo sapiens, UniProt P06493)
Assay: Inhibition of CDK1/cyclin B (unknown origin) using histone H1 as substrate after 60 mins by scintillation counting analysis in presence of [r-33P]ATP
Type: protein-complex assay
Conditions: not given

Chain of Cyclin-dependent kinase 1/cyclin B1 (P06493 whole entry): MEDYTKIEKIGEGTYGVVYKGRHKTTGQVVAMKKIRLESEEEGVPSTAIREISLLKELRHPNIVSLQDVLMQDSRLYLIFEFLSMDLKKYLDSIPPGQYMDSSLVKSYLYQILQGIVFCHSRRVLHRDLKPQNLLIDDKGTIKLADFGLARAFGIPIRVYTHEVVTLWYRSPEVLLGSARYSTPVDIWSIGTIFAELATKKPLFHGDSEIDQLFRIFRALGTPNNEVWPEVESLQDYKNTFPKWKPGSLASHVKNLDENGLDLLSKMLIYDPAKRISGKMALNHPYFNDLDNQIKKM
Chain of Cyclin-dependent kinase 1/cyclin B1 (P14635 whole entry, further chain): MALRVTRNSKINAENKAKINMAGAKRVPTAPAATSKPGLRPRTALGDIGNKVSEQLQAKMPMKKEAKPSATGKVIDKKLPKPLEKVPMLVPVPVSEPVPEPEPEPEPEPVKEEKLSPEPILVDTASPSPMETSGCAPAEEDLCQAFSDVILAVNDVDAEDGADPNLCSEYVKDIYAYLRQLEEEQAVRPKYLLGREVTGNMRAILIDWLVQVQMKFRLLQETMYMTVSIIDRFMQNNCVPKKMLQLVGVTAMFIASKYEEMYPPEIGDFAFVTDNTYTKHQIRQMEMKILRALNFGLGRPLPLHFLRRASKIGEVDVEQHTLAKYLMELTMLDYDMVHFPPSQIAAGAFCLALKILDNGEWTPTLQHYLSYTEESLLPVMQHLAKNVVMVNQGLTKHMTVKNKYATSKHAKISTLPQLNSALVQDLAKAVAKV

Compared with CC1CCC(n2c3cnccc3c3cnc(Nc4ccc(N5CCNCC5)cn4)nc32)CC1 (mixture of isomers), CN(C)C1CCN(c2ccc(Nc3ncc4c5ccncc5n([C@H]5CC[C@H](C)CC5)c4n3)nc2)CC1 is 1.6-fold lower in IC50: 5.2 µM for the first, 3.29 µM for the second. The second is the more potent here.

Compared with CC1(C)CCCC(n2c3cnccc3c3cnc(Nc4ccc(N5CCNCC5)cn4)nc32)C1 (centres undefined), C[C@H]1CC[C@H](n2c3cnccc3c3cnc(Nc4ccc(N5CCN(C(=O)CO)CC5)nn4)nc32)CC1 is 2.8-fold lower in IC50: 2.96 µM for the first, 1.05 µM for the second.

Test system: U-937
Assay: Induction of apoptosis in human U937 cells harboring wild type FLT3 at 1 uM after 48 hrs by Annexin V/Sytox Green staining based flow cytometry
Type: functional
Conditions: not given
Procedure, shortened: as §2

First: CC(=O)c1c(C)c2cnc(Nc3ccc(N4CCNCC4)cn3)nc2n(C2CCCC2)c1=O [PALBOCICLIB]
Second: CNC(=O)c1cc(Oc2ccc(NC(=O)Nc3ccc(Cl)c(C(F)(F)F)c3)cc2)ccn1 [SORAFENIB]
The Activity of the first is higher: 9.09% for the first, 8.76% for the second.
